Assay: Toxicity liver stage against HepG2, at 10uM
Format: cell-based
Parameters: test concentration 10 uM, cell line HepG2-A16-CD81EGFP
Conditions: human, HepG2-A16-CD81EGFP cells; read-out: INHIBITION
Summary of the method: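 Uninfected HepG2-A16-CD81EGFP cells, 3 × 10^3 per well, 1536-well, plated on prespotted compound at 10 μM final, parasite-free screening media added to match infected plates; puromycin 10 μM positive, DMSO 0.5% negative; run in parallel with 48 h PbLuc assay at 37 °C, 5% CO2; viability by CellTiter-Glo luminescence, normalized to controls.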

Compound	cytotoxicity at 10 µM [%]
O=C(c1cn(CC(=O)N2CCCCC2)c2ccccc12)C1CC1	9.14
FC(F)(F)c1ccc(-c2c[nH]c([C@@H]3COCCN3)n2)cc1	1.05
CC(=O)N1CCN(C(=O)Cc2cnc(-c3c(Cl)cccc3Cl)s2)CC1	7.27
CC(C)NC(=O)c1csc(NC2CC2)n1	-2.72
CN1CCN(C(=O)c2cc3sccc3n2Cc2ccc(Cl)cc2)CC1	1.05
CC1CC(=O)c2cc(C(=O)N3CCOCC3)c(=O)[nH]c2C1 (configuration not stated)	-3.06
COc1c[nH]c(C(=O)N2CCN(c3ccc(Cl)cc3)CC2)cc1=O	4.42
CC(=O)Nc1cnc(-n2ccnc2)nc1	-1.25
O=C(NCCC(O)c1ccoc1)Nc1cccs1 (configuration not stated)	-2.55
O=C1[C@H]2CN(S(=O)(=O)c3cccs3)C[C@H]2CN1CC1CC1	2
O=C(NC1CC1)N1Cc2[nH]nc(COCC3CC3)c2C1	13.6
Fc1cccnc1N1CCC2(CNCCC2(F)F)C1 (configuration not stated)	-7.15
O=S(=O)(C1CC1)N1CCc2ncc(Cn3cncn3)n2CC1	3.62
COc1ncnc2c1CCN(c1cccc(F)c1)CC2	10.7
COCCO[C@H]1CCN(c2ccc(C)nn2)[C@H]1Cc1cnn(C)c1	2.5
COCCN1C[C@@H](C)[C@@]2(COCCN(C(=O)c3ccoc3)C2)C1	7.4
COc1cc(Cl)c(C)cc1-n1nnc(C(=O)O)c1-c1ccncc1	4.74
CC(C)C(NC(=O)N1CCN(c2ccc(Cl)cc2)CC1)C(=O)NC1CC1 (configuration not stated)	23.6
O=C(NCc1ccco1)[C@H]1C[C@H]2OCC[C@H]2N(C(=O)c2ccco2)C1	2.79
CCOc1cc(C(=O)n2cc(C)cn2)cc(OCC)c1OCC	8.29
c1cnc(CC2COCCN(C3CCCCC3)C2)cn1 (configuration not stated)	0.514
C=C(C)Cn1nc(C)c(CN2CCN(C3CCCCC3)C(=O)C2)c1C	4.59
Cc1ccc(CN2CCOCC2c2[nH]ncc2C)cn1 (configuration not stated)	4.52

Compound	cytotoxicity at 10 µM [%]
Cc1nc(-c2c(C)noc2C)cc(C2CCN(CC(=O)N(C)C)CC2)n1	5.84
O=C(c1cncs1)N1CCOCC(Cc2ccccn2)C1 (configuration not stated)	0.105
Cc1cc(C)n(C2CCN(Cc3nc4ccccc4n3C)CC2)n1	1.64
O=C(NCc1ccccn1)c1cncc(C2CCCN2)n1 (configuration not stated)	3.6
COc1nc(N2CCNCC2)ncc1Br	5.2
CCc1noc(CSc2n[nH]c(-c3ccccn3)n2)n1	5.49
O=C(Cn1nnn(-c2cccs2)c1=O)NCC1CCOC1 (configuration not stated)	-40.4
CCS(=O)(=O)CCN1CCN(C2CCC(C(C)C)CC2)CC1 (configuration not stated)	7.76
O=C1CC2(CCSC2)C(=O)N1Cc1coc(-c2ccccc2)n1 (configuration not stated)	5.57
NC(=O)c1ccc(NC(=O)c2ccncc2Cl)cn1	8.29
Cc1noc(C)c1CNC(=O)Nc1ccc(N2CCOC2=O)cc1	-2.93
COc1ccccc1CC1CCN(C(=O)CCc2ccccn2)CC1	-3.2
CCOC(C)C(=O)NS(=O)(=O)c1cccc2cc(C)cnc12 (configuration not stated)	-3.14
CCOC(=O)c1nnc2ccccc2c1N1CCN(C(C)C)CC1	-1.54
Cn1cc(C2CCCN2C(=O)Cc2coc(-c3ccccc3)n2)cn1 (configuration not stated)	4.14
Clc1cnccc1N1CCCC2(CCCOC2)C1 (configuration not stated)	-2.35
Cc1ccc(C(=O)NC2CCN(Cc3nc(C(C)C)no3)CC2)s1	3.82
CCN(CC1CCOC1)C(=O)c1ccc(N(C)C)cc1F (configuration not stated)	3.54
Cc1ccc(CNC(=O)NC(C)CN2CCOCC2)s1 (configuration not stated)	-14.1
Cc1cnn(CC2CCCN2C(=O)Cc2c(C)noc2Cl)c1 (configuration not stated)	0.471
COc1ccccc1S(=O)(=O)CCOC(C)C	6.24
CCN(Cc1ccoc1)C(=O)c1cc(S(N)(=O)=O)c(C)o1	-2.98
O=C(C(C1CC1)C1CC1)N1CCC(n2ccnn2)CC1	-45.7

Compound	cytotoxicity at 10 µM [%]
CCOC(C(=O)N1CCn2c(nnc2C(C)C)C1)c1ccccc1 (configuration not stated)	3.84
O=C(NCCNc1ccccn1)NCC1CCS(=O)(=O)C1 (configuration not stated)	1.48
COCCN(C)S(=O)(=O)c1cc(C)cc(F)c1	3.49
O=C(Nc1cccnc1)NC(CCCO)c1ccccc1 (configuration not stated)	-4.4
O=C1CCCc2[nH]c(=O)c(C(=O)N3CCc4ccccc4C3)cc21	14.6
Cc1cccc(NS(=O)(=O)c2cc(C(=O)O)oc2C)c1	-9.15
CCC(C)N(C)S(=O)(=O)c1ccc(CCNC(C)=O)s1 (configuration not stated)	-3.45
CO[C@H]1CC[C@H]2[C@H]1OCCN2C(=O)CCOc1ccccc1	-95
CS(=O)(=O)NC[C@]12COC[C@H]1CN(C(=O)CC1CCCC1)C2	-101
CCCOc1cccc(-c2nc3c([nH]2)CCNC3)c1	-3.38
Cc1cccc(CNC2CC(=O)N(Cc3cccc(F)c3)C2)c1 (configuration not stated)	1.22
COc1ccc2c(c1)C(C(=O)N(C)CCn1ccnc1C)CC(=O)N2 (configuration not stated)	-44.8
CCSCC(C)NCc1cc(-c2ccco2)on1 (configuration not stated)	1.29
COc1cccc2c1OCC(NCCCOc1cccnc1)C2 (configuration not stated)	1.52
COc1ccc(Cc2nc3c([nH]2)CC(C)(C)CNC3=O)cc1OC	-3.04
COCCN(C)C(C(=O)O)c1ccc(F)c(C)c1 (configuration not stated)	1.87
O=C(C1COc2ccccc2O1)N1Cc2cnn(CCO)c2C1 (configuration not stated)	-3.12
O=C(C1CC12CCC2)N1CCC(n2cc(-c3ccsc3)nn2)CC1 (configuration not stated)	5.85
Cc1[nH]c(-c2ccccc2)nc1C(=O)N1CCc2[nH]cnc2C1C(=O)O (configuration not stated)	2.43
Oc1cc(CNCCN2CCCCC2)nc2c(F)cccc12	-1.16
Cc1cc(C)n(CCCN(C)Cc2cn[nH]c2-c2ccc(F)cc2)n1	2.09
Cc1nc(CN2CCCC23CCN(c2nc4ccccc4s2)CC3)co1	-1.99
COc1cccc2c1OCCCN(Cc1ccc(C(N)=O)c(=O)[nH]1)C2	4.82

Compound	cytotoxicity at 10 µM [%]
Cc1ccc(-c2nc(CC3CCN(C)CC3)no2)cc1N1CCNC1=O	-11.8
COCC(=O)N1CCC2(CC1)CC(=O)N(Cc1ccc(Cl)cc1)C2	0.96
CC(C)n1ccnc1C1CCCN(c2ncccc2C(N)=O)C1 (configuration not stated)	-9.53
N#Cc1cccc(NC2CC(=O)N(Cc3ccccc3Cl)C2)n1 (configuration not stated)	4.37
CCOCCC(=O)NCC1CCCO1 (configuration not stated)	6.56
COc1cccc(OCC2CCCN(C(=O)c3ncc(F)cc3F)C2)c1 (configuration not stated)	6.35
CC(C)[C@H]1CN(C(=O)CO)C[C@@H]1N(C)C	7.1
CCc1noc(CN(CC)C(=O)CC2C(=O)NCCN2CC(C)(C)C)n1 (configuration not stated)	1.83
COCCN(C)CCN1CC2(CCN(C3CCNCC3)CC2)OC1=O	1.64
O=C(c1cccnc1N1CCN(Cc2ccoc2)CC1)N1CCCCC1	-3.68
Cc1nc(N2CCN(C)CC2)ncc1C(=O)N1CCC(O)(CO)CC1	-0.395
Cc1cc(N2CCC3(CCC(=O)N(CC4CC4)C3)CC2)nc(N)n1	6.92
CCc1nc(CN(C)C2CCCN(c3cccnn3)C2)no1 (configuration not stated)	-5.87
Cc1noc(NC(=O)CCNC(=O)c2ccc(Br)cc2)n1	0.449
Cc1ccc(F)c(NS(=O)(=O)c2cc3c(c(C(=O)O)c2)OCCO3)c1	-5.32
CCOc1cc(C(=O)N2CCCC(c3noc(C(C)C)n3)C2)ccn1 (configuration not stated)	-6.73
CCNc1cc2c(nn1)CCN(C(=O)c1c(C)noc1C)C2	-5.76
CC(=O)N(Cc1ncc(C(C)C)o1)C1CCN(Cc2cc(C)no2)C1 (configuration not stated)	-5.89
CC(=O)c1cccc(NC(=O)Cn2nc(-c3cccs3)oc2=O)c1	4.78
COc1cccc(-n2nnc(C(=O)N3CCOC(C)C3)c2C)c1 (configuration not stated)	-9.95
Cc1nn(C)c(C)c1C(=O)NCc1ccnc(OCC(F)(F)F)c1	-10.7
N#Cc1cccnc1N1CCCN(C(=O)CCn2cncn2)CC1	0.111
CC1CN(C(=O)NCCNc2cnccn2)CCO1 (configuration not stated)	5.31

Compound	cytotoxicity at 10 µM [%]
Cc1nc(C)n(C2CCCN(C(=O)CCCOc3ccccc3)C2)n1 (configuration not stated)	-12.7
COCc1nc(C(=O)NS(=O)(=O)c2ccc(C)cc2C)cs1	-4.35
N#CC1(C(=O)N2CCN(c3nccs3)CC2)CCCCC1	-8.24
CSCc1cccc(C(=O)N2CCN(CC(C)O)CC2)c1 (configuration not stated)	-5.31
CN(CC(=O)N1CCCN(Cc2cscn2)CC1)c1cnccn1	-7.81
CC(C)(C)Nc1c(C2CCCN(C(=O)C3CC3)C2)nc2ccccn12 (configuration not stated)	8.07
O=C(C1CC1)N1CCC2(CCCN2Cc2ccc(F)cc2)CC1	3.35
CN(C)C[C@H]1OC[C@@H]2CCN(C(=O)Cc3cccs3)C[C@@H]21	7.13
Brc1cc(CNCc2nnc3n2CCC3)cs1	-6.22
COc1cc(N2CCC3(CCCN3Cc3cnn(C)c3)CC2)ncn1	6.5
CC(C)CN1CC[C@@H]2[C@@H]1CCN2S(=O)(=O)c1cn(C)cn1	7.86
CCc1ncnc2c1CCN(Cc1cccs1)CC2	4.98
CCN1C[C@H]2C3(CCN(S(=O)(=O)CC)CC3)CC[C@@]2(C(=O)N(C)C)C1	2.84
O=C(c1cnccn1)N1CCOC2(CCN(Cc3ccsc3)CC2)C1	-4.45
CNC(=O)CN1CCO[C@H]2CN(CC3CCOCC3)C[C@H]21	12.5
Cc1ccc(CN2CCc3ncnc(-c4ccc(F)cc4)c3CC2)o1	-9.49
O=C(NC1CC1)N1CCCC2(CCCCN2)C1 (configuration not stated)	8.77
CCc1cc(NC2CCC(N)CC2)n2nc(C)c(C)c2n1 (configuration not stated)	-4.33
O=C(CC1[C@H]2CN(c3ncccn3)C[C@@H]12)Nc1cccnc1 (some centres not stated)	-1.55
CSc1ncc(C(=O)N2C[C@@H]3CC[C@H]2CN(c2ncccn2)C3)cn1	1.26

Source: ChEMBL document CHEMBL4513216, “Probing the Open Global Health Chemical Diversity Library for Multistage-Active Starting Points for Next-Generation Antimalarials” (ACS Infect Dis, 2020)
